For 18 compounds, IC50 and inhibition results are on record in ChEMBL document CHEMBL1821622, “Thiazole- and imidazole-containing peptidomimetic inhibitors of protein farnesyltransferase” (Bioorg Med Chem Lett, 2011).

Experiment [1] in a line: (§1) Inhibition of rat recombinant FTase using Dansyl-Gly-Cys-Val-Leu-Ser-OH peptide and farnesyl-pyrophosphate substrates measured every 15 seconds for 5 mins by fluorescent assay.
Experiment [2] relates to RASMC. Put plainly: (§2) Inhibition of cell proliferation in RASMC cells after 72 hrs by Coulter Counter method. It is filed as functional, cell-based. The note with it: Rattus norvegicus. The method in brief:
(§3)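 Rat aortic SMCs were seeded at 2 × 10^5 cells per 35 mm dish in DMEM with 10% FCS. Cells were counted after trypsinization. DMSO was at most 0.5% final. IC50 came from linear regression of log concentration vs logit.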

The species named for the next experiment is Rattus norvegicus. Described as §1.
For experiment [3], the system named is RASMC. Put plainly: Inhibition of rat Ftase in RASMC cells assessed as reduction of Ras prenylation at 50 to 100 uM after 72 hrs by Western blot analysis relative to control. It is filed as cell-based. The method, boiled down: (§4)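 Rat SMCs were seeded at 4 × 10^5 per 60 mm dish and taken through the same serum arrest and restimulation as the proliferation assay, with 72 h exposure. Cells were lysed for 30 min on ice in Tris pH 7.5/NaCl/NP-40 buffer with inhibitors and cleared at 15,000g. Protein was measured by BCA. Lysates were run on reducing SDS-PAGE and immunoblotted with anti-Ras (RAS10) using ECL. The slower band is unprenylated Ras; the faster band is prenylated Ras.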

Experiment [4] in a line: as §2. It is filed as functional, cell-based, Rattus norvegicus. The method, boiled down: as §3
In experiment [5] the test system is RASMC. The experiment can be described thus: Inhibition of rat Ftase in RASMC cells assessed as reduction in Ras prenylation at 2 uM after 72 hrs by Western blot analysis. It counts as cell-based. The method, boiled down: as §4
For orientation: Immunoblotting shows a protein as a band on a membrane.

The mark [6] stands for this setting: Rattus norvegicus, RASMC, 72 h, read-out: IC50.

The source made the active and inactive calls. No cut-off for these calls is given here.

What is called IC50 is the point on the concentration scale where inhibition reaches its midpoint.

With `CSCC[C@H](NC(=O)c1ccc(NC(=O)CCc2csc(SC)n2)cc1-c1ccccc1C)C(=O)O`, the IC50 in experiment [1] (read-out: IC50) is 415 nM.
In the case of `CSCC[C@H](NC(=O)c1ccc(NC(=O)Cc2csc(N)n2)cc1-c1ccccc1C)C(=O)O`, the inhibition result in the experiment with RASMC [2], in the experiment filed under Rattus norvegicus and in the experiment on RASMC [3] was “Dose-dependent effect” each time. The IC50 in experiment [1] (read-out: IC50) came out at 49 nM.
Consider `CSCC[C@H](NC(=O)c1ccc(NC(=O)CCc2csc(S)n2)cc1-c1ccccc1C)C(=O)OC(C)C`, for which the IC50 in experiment [4] (setting [6]) stood at 25000 nM.
For the compound `CCC(C)(C)C(=O)O[C@H]1C[C@@H](C)C=C2C=C[C@H](C)[C@H](CC[C@@H]3C[C@@H](O)CC(=O)O3)[C@H]21`, the inhibition result with RASMC [5] was “Active”.
For the compound `CSCC[C@H](NC(=O)c1ccc(NC(=O)Cc2csc(SC)n2)cc1-c1ccccc1C)C(=O)OC(C)C`, the IC50 entry in experiment [4] (rasmc) is given as “Not Active”.
For the compound `CSCC[C@H](NC(=O)c1ccc(NC(=O)CCc2csc(S)n2)cc1-c1ccccc1C)C(=O)O`, in experiment [1] (read-out: IC50), the IC50 stood at 526 nM.
For the compound `CSCC[C@H](NC(=O)c1ccc(NC(=O)Cc2csc(S)n2)cc1-c1ccccc1C)C(=O)OC(C)C`, the IC50 in experiment [4] (setting [6]) came out at 21000 nM.
In the case of `CSCC[C@H](NC(=O)c1ccc(NC(=O)CCc2c[nH]c(S)n2)cc1-c1ccccc1C)C(=O)O`, in experiment [1], the IC50 entry is “Not Active”.
With `CSCC[C@H](NC(=O)c1ccc(NC(=O)CCc2csc(N)n2)cc1-c1ccccc1C)C(=O)OC(C)C`, the 50% inhibitory concentration (IC50) entry in experiment [4] (rasmc) is on record as “Not Active”.
Regarding `CSCC[C@H](NC(=O)c1ccc(NC(=O)CCc2c[nH]c(S)n2)cc1-c1ccccc1C)C(=O)OC(C)C`, in experiment [4] (setting [6]), the IC50 worked out at 34000 nM.
Turning to `CSCC[C@H](NC(=O)c1ccc(NC(=O)CCc2csc(N)n2)cc1-c1ccccc1C)C(=O)O`, the IC50 in experiment [1] (read-out: IC50) is 390 nM.
The same measure, in the same setting: the same measure for `CSCC[C@H](NC(=O)c1ccc(NC(=O)Cc2csc(S)n2)cc1-c1ccccc1C)C(=O)O`: 538 nM.
Consider `CSCC[C@H](NC(=O)c1ccc(NC(=O)Cc2csc(N)n2)cc1-c1ccccc1C)C(=O)OC(C)C`, for which, in experiment [4] (setting [6]), the IC50 is 107000 nM.
Turning to `CSCC[C@H](NC(=O)c1ccc(NC[C@@H](N)CS)cc1-c1ccccc1)C(=O)O`, in experiment [1] (read-out: IC50), the IC50 was 9 nM.
As to `CSCC[C@H](NC(=O)c1ccc(NC(=O)CCc2csc(SC)n2)cc1-c1ccccc1C)C(=O)OC(C)C`, the IC50 entry in experiment [4] (rasmc) is recorded as “Not Active”.
In the case of `CSCC[C@H](NC(=O)c1ccc(NC(=O)Cc2c[nH]c(S)n2)cc1-c1ccccc1C)C(=O)OC(C)C`, in experiment [4] (setting [6]), the IC50 was found to be 226000 nM.
As to `CSCC[C@H](NC(=O)c1ccc(NC(=O)Cc2c[nH]c(S)n2)cc1-c1ccccc1C)C(=O)O`, the concentration for half-maximal inhibition (IC50) in experiment [1] (read-out: IC50) was found to be 122 nM.
On to `CSCC[C@H](NC(=O)c1ccc(NC(=O)Cc2csc(SC)n2)cc1-c1ccccc1C)C(=O)O`, for which the IC50 result in experiment [1] is on record as “Not Active”.
